The values below come from ChEMBL document CHEMBL2331410, “Synthesis and Pharmacological Characterization of Two Novel, Brain Penetrating P2X7 Antagonists” (ACS Med Chem Lett, 2013).

Converted amounts (≈) assume the structure as drawn. The source made the active and inactive calls. No cut-off for these calls is given here.

Data set [1] deals with Sodium-dependent serotonin transporter (Rattus norvegicus, UniProt P31652). Description: Displacement of [3H]-Citalopram from SERT in rat brain after 60 mins by scintillation counting analysis. The data set is classed as tissue-based. Background: In a radioligand displacement assay an active substance lowers the binding of a labelled ligand.
Data set [2] concerns the target T1, P2X purinoceptor 7 (Homo sapiens, UniProt Q99572).
T1 sequence (Q99572 whole entry): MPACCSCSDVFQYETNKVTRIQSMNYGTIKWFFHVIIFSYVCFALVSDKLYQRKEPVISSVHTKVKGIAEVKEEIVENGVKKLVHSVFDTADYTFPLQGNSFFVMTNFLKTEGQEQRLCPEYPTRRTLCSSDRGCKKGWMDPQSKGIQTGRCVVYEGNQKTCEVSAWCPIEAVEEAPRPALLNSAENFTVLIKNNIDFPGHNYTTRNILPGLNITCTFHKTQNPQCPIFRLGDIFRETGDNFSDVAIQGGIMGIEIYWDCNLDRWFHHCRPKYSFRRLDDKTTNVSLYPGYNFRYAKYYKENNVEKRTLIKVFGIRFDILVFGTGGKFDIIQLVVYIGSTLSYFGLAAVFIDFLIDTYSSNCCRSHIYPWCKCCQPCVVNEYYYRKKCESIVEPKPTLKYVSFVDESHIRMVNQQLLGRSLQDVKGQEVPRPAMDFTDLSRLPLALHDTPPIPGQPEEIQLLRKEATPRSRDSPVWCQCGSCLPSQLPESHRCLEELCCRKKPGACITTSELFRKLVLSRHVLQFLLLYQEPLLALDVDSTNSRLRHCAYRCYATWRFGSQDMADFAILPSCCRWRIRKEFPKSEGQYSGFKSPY
Briefly: Displacement of [3H]-A804598 from human recombinant P2X7 receptor expressed in human 1321N1 cell membranes after 1 hr by […].

For data set [3], the target named is T2, P2X purinoceptor 7 (Mus musculus, UniProt Q9Z1M0).
T2 sequence (Q9Z1M0 whole entry): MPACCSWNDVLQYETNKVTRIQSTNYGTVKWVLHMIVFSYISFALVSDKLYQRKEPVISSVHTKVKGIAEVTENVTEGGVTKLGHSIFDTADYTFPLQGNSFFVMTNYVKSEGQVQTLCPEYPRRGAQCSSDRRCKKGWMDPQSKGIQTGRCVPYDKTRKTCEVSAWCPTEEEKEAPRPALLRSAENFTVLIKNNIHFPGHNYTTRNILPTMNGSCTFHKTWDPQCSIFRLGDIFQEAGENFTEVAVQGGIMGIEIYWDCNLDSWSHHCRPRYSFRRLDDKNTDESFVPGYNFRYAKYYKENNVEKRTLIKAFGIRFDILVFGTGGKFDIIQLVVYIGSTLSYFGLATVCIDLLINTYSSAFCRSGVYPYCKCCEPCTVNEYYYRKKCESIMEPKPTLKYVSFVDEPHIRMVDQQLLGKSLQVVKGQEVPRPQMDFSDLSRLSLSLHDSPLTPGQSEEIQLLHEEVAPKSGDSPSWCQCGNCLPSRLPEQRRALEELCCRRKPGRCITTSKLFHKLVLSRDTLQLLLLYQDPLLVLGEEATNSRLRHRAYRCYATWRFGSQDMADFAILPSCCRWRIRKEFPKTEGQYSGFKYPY
Description: Antagonist activity at mouse P2X7 receptor assessed as inhibition of ATP-induced Ca2+ flux by FLIPR assay. A general note: Calcium flux is commonly read through the fluorescence of an indicator in the cells.

Data set [4] addresses T3, P2X purinoceptor 7 (Rattus norvegicus, UniProt Q64663).
T3 sequence (Q64663 whole entry): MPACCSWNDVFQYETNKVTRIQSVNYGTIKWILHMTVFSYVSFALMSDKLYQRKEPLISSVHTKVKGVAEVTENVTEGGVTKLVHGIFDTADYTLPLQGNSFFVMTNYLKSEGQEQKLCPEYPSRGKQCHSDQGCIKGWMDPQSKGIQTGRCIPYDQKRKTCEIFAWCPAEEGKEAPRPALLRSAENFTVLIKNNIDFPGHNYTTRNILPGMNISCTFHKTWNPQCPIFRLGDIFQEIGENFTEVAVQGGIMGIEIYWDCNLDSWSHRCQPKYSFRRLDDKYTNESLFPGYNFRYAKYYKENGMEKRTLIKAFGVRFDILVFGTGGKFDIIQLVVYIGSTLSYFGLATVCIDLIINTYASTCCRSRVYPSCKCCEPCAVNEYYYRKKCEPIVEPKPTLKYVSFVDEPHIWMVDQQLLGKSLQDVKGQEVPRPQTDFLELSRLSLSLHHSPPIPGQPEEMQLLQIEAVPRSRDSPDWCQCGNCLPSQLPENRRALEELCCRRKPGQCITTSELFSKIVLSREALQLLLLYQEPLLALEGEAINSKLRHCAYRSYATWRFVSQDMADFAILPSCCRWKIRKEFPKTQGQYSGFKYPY
Briefly: Antagonist activity at rat P2X7 receptor assessed as inhibition of ATP-induced Ca2+ flux by FLIPR assay.

Data set [5] has as its target T1, P2X purinoceptor 7. Briefly: Antagonist activity at human recombinant P2X7 receptor expressed in human 1321N1 cells assessed as inhibition of BzATP-induced Ca2+ flux after 30 mins by FLIPR assay. The format is cell-based.
The species named for data set [6] is Rattus norvegicus. Description: Ex-vivo SERT occupancy in Sprague-Dawley rat by autoradiographic analysis. The data set is classed as functional.
Data set [7] deals with Rattus norvegicus. Briefly: Ex-vivo P2X7 receptor occupancy in sc dosed Sprague-Dawley rat brain assessed as inhibition of [3H]A804598 binding after 120 mins by autoradiographic analysis. The data set is classed as functional.
For data set [8], the system named is Rattus norvegicus. Description: Ex-vivo P2X7 receptor occupancy in Sprague-Dawley rat brain assessed as inhibition of [3H]A804598 binding at 10 mg/kg, sc by autoradiographic analysis. The data set is classed as functional, organism-based. Set-up: dose 10 mg/kg. The procedure, abridged:
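Single subcutaneous dose given to rats; P2X7 occupancy in brain was assessed ex vivo by autoradiography at several times after dosing, with plasma and brain drug levels measured in parallel. n = 3 per time point, mean ± SEM.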

Data set [9] can be described thus: Solubility of the compound at pH 7. The data set is classed as physicochemical. To be noted: buffer.
A short description of data set [10]: Protein binding in rat brain. The format is ADME, tissue-based. Conditions: brain tissue, read-out: PB (converted).
Data set [11] in a line: Solubility of the compound at pH 2. To be noted: buffer. The format is physicochemical.
The nature of data set [12]: Apparent permeability from basolateral to apical side in human Caco2 cells at 1 uM after […] by LC/MS/MS analysis. The format is ADME, cell-based. Conditions: Caco-2. (Caco-2 cells form a polarised layer with tight junctions and transporters.)
Data set [13] is described as follows: Plasma protein binding in rat by equilibrium dialysis method. The data set is classed as ADME, cell-free. To be noted: read-out: PPB (converted).
A short description of data set [14]: Apparent permeability from apical to basolateral side in human Caco2 cells at 1 uM after 60 mins by LC/MS/MS analysis. The format is ADME, cell-based. Conditions: Caco-2.
Data set [15] in a line: Extraction ratio in mouse liver microsomes at 1 uM by LC/MS/MS analysis. The data set is classed as ADME, Microsome. Conditions: read-out: ERH.
Data set [16] can be described thus: Plasma protein binding in human by equilibrium dialysis method. The data set is classed as ADME, cell-free. Conditions: read-out: PPB (converted).
Data set [17] in a line: Extraction ratio in human liver microsomes at 1 uM by LC/MS/MS analysis. The data set is classed as ADME, Microsome. Conditions: read-out: ERH.
Data set [18] can be described thus: Extraction ratio in rat liver microsomes at 1 uM by LC/MS/MS analysis. The format is ADME, Microsome. To be noted: read-out: ERH.
The nature of data set [19]: Inhibition of rat nACHR.
In data set [20] the target is T4, Sodium-dependent dopamine transporter (Homo sapiens, UniProt Q01959). Briefly: Inhibition of human dopamine transporter.
Data set [21] is filed under the species Rattus norvegicus. Description: Inhibition of rat nACHR at 1 uM relative to control.
In data set [22] the target is T4, Sodium-dependent dopamine transporter. Briefly: Inhibition of human dopamine transporter at 1 uM relative to control.
The target of data set [23] is T5, Substance-K receptor (Homo sapiens) (UniProt P21452).
T5 sequence (whole entry): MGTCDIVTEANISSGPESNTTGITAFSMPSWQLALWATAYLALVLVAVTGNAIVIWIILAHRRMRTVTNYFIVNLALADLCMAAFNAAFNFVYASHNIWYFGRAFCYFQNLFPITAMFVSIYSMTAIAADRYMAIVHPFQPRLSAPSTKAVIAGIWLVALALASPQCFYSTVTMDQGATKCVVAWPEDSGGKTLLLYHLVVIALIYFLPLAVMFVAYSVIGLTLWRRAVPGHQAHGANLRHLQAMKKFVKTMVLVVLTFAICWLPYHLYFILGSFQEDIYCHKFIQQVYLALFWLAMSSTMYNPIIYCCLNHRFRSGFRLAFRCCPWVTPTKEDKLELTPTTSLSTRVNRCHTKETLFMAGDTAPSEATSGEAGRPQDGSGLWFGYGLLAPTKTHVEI
Briefly: Inhibition of human NK2 receptor at 1 uM relative to control.

Data set [24] deals with T1, P2X purinoceptor 7. Briefly: Antagonist activity at P2X7 receptor in human whole blood assessed as inhibition of BzATP-induced IL1beta release incubated 30 mins prior to BzATP-challenge measured after 1.5 hrs by ELISA.
Data set [25] concerns the target T1, P2X purinoceptor 7. Description: Antagonist activity at P2X7 receptor in human PBMC assessed as inhibition of BzATP-induced IL1beta release incubated 30 mins prior to BzATP-challenge measured after 1.5 hrs by ELISA.
For data set [26], the target named is Sodium-dependent serotonin transporter (Homo sapiens, UniProt P31645). Briefly: Displacement of [3H]-Citalopram from human SERT expressed in human HEK293 cells after 1 hr by scintillation counting analysis. The format is cell-based.
Data set [27] concerns the target T3, P2X purinoceptor 7. Description: Antagonist activity at rat P2X7 receptor by radioligand binding assay.
Data set [28] concerns Rattus norvegicus. Description: Ex-vivo P2X7 receptor occupancy in sc dosed Sprague-Dawley rat brain assessed as inhibition of [3H]A804598 binding after 15 mins by autoradiographic analysis. The format is functional.
Data set [29] concerns Rattus norvegicus. Briefly: Ex-vivo P2X7 receptor occupancy in Sprague-Dawley rat brain assessed as inhibition of [3H]A804598 binding at 30 mg/kg, sc after 2 hrs by autoradiographic analysis relative to control. Conditions: route subcutaneous. The format is functional. The method, boiled down: (§1)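 Rat brain P2X7 occupancy by ex vivo autoradiography after one 30 mg/kg subcutaneous dose, followed over time. Plasma and brain drug levels were measured at the same time points. n = 3 per time point, mean ± SEM.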

For data set [30], the system named is Rattus norvegicus. Description: Ex-vivo P2X7 receptor occupancy in Sprague-Dawley rat brain assessed as inhibition of [3H]A804598 binding at 30 mg/kg, sc by autoradiographic analysis. The format is functional, organism-based. Set-up: dose 30 mg/kg. The method, boiled down: as §1

T4 sequence (Q01959 whole entry): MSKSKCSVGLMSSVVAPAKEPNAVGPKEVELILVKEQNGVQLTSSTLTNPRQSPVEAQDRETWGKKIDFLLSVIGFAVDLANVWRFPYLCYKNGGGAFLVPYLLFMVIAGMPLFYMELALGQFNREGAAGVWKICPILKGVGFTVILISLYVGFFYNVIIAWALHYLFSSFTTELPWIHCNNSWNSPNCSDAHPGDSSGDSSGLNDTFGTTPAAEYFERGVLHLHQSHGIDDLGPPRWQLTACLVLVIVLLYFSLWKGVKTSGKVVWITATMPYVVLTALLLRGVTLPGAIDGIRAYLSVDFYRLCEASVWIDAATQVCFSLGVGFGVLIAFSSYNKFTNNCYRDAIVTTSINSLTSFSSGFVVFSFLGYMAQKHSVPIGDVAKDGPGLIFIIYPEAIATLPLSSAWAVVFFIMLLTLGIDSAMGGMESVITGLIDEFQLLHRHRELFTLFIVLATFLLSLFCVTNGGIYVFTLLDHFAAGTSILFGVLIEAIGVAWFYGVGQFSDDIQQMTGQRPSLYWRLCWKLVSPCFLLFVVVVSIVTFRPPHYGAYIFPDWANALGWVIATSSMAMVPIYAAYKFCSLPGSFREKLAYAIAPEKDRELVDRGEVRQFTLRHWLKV
Sequence of Sodium-dependent serotonin transporter (Rattus norvegicus, UniProt P31652) (P31652 whole entry): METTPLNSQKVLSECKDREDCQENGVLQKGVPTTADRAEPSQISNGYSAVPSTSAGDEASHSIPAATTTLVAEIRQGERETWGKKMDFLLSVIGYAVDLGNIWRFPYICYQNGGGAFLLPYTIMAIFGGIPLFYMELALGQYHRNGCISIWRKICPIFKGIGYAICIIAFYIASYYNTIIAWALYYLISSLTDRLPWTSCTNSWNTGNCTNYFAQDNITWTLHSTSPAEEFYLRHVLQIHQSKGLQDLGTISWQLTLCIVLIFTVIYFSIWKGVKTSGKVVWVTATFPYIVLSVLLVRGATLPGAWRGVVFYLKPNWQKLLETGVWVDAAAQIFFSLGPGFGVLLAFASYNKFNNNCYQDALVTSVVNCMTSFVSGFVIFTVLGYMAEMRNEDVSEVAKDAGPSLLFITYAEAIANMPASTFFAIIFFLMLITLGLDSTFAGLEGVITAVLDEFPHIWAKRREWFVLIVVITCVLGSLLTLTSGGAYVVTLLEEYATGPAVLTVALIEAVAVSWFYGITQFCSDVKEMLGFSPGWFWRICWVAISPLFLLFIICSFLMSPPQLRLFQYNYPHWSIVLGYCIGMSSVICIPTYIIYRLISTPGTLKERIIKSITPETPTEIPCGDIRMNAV
Sequence of Sodium-dependent serotonin transporter (Homo sapiens, UniProt P31645) (P31645 whole entry): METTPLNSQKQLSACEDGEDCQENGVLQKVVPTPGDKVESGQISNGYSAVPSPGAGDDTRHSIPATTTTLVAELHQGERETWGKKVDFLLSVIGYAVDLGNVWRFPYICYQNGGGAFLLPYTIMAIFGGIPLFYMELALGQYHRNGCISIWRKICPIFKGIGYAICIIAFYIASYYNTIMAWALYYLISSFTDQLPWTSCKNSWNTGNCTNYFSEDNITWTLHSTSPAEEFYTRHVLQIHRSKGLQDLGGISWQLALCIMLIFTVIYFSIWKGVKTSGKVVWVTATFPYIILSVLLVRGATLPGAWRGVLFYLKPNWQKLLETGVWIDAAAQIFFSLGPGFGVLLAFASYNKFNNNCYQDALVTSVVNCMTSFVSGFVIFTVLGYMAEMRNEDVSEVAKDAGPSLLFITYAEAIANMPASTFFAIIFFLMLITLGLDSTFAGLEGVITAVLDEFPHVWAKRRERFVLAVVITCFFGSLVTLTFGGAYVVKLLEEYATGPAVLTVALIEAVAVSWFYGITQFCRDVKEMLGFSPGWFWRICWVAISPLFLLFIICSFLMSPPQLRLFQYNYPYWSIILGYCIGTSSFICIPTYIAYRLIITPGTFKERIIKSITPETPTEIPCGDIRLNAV

Broadly, the Ki is the equilibrium dissociation constant of an inhibitor or competing ligand from its target. What is called IC50 is the concentration that inhibits the measured activity by half. Broadly, the ED50 is the midpoint of the dose-response relation. Broadly, the solubility is how much of the substance goes into solution per volume. Read a low solubility as a poorly soluble substance. In general, Papp B→A refers to how fast a substance crosses the layer from the basolateral side. For orientation: Papp A→B means the apparent permeability from the apical to the basolateral side of a cell layer. Usually inhibition stands for the drop in the measured response relative to a control, in per cent. A high value points to a strong effect. `CN1CCc2c(cccc2C(=O)NCC2(N3CCN(c4ccccc4)CC3)CCCCC2)C1`: the Ki in data set [1] was 20 nM; in [2] it was 12.6 nM; in data set [26], 15.8 nM; in [27], 0.794 nM. For the same compound, the IC50 in data set [3] is 79.4 nM; in data set [4], 15.8 nM; in data set [5], 20 nM; in [19] it was 910 nM; in [20], 290 nM; in data set [24] it was 200 nM. In [25], the 50% inhibitory concentration (IC50) was 39.8 nM. Also, the results for the 50% effective dose (ED50) in [6] and in data set [7] were 24 mg/kg and 0.3 mg/kg, respectively. The result in [8] was Active. For the same compound, the solubility turned out to be 90 µM (≈ 40.2 µg/mL) in data set [9] and 95 µM (≈ 42.4 µg/mL) in [11]. The fraction unbound was 0.024 in data set [10], 0.044 in data set [13] and 0.165 in [16]. In addition, in [12], the Papp B→A at 1 µM was determined as 2.1 ×10⁻⁶ cm/s. Further, the Papp A→B at 1 h, 1 µM in data set [14] was found to be 11 ×10⁻⁶ cm/s. The hepatic extraction ratio at 1 µM came to 0.9 in [15], 0.9 in [17] and 0.86 in [18]. In addition, the values for the inhibition in [21], in data set [22] and in [23] were 54%, 93% and 68%, respectively.

Consider `O=C(NCC1(N2CCN(c3ccccc3)CC2)CCOCC1)c1cccnc1Sc1ccccc1`, for which the values for the inhibitory constant (Ki) in data set [1], in data set [2] and in data set [27] were 3160 nM, 12.6 nM and 2 nM, respectively. Further, the IC50 in data set [3] is 31.6 nM; in data set [4], 63.1 nM; in data set [24], 200 nM; in [25], 25.1 nM. Moreover, the ED50 in [28] came to 2.5 mg/kg. In [29], the Occ was more than 50%. For the same compound, the figures for the solubility in data set [9] and in data set [11] were 31 µM (≈ 15.1 µg/mL) and 400 µM (≈ 195 µg/mL), respectively. In addition, in [30], the result was Active. In addition, the values for the fraction unbound in data set [10], in data set [13] and in data set [16] were 0.017, 0.029 and 0.022, respectively. Besides, the hepatic extraction ratio at 1 µM is more than 0.93 in data set [15], more than 0.95 in [17] and more than 0.92 in data set [18].
